Active and inactive are the calls of the source. The rule behind the calls is not given here.
Assays:
PC-12 [1] = experiment: Neuroprotective activity against NaN3-induced cell injury in rat PC12 cells assessed as cell survival rate at 5 uM measured after 24 hrs by CCK-8 assay (reference value: 49.9 to 52%); format: functional; details: read-out: Survival
PC-12 [2] = experiment: Neuroprotective activity against NaN3-induced cell injury in rat PC12 cells assessed as cell survival rate at 10 uM measured after 24 hrs by CCK-8 assay (reference value: 49.9 to 52%); format: functional; details: read-out: Survival
PC-12 [3] = experiment: Neuroprotective activity against NaN3-induced cell injury in rat PC12 cells assessed as cell survival rate at 20 uM measured after 24 hrs by CCK-8 assay (reference value: 49.9 to 52%); format: functional; details: read-out: Survival
PC-12 [4] = experiment: Neuroprotective activity against NaN3-induced cell injury in rat PC12 cells assessed as cell survival rate at 40 uM measured after 24 hrs by CCK-8 assay (reference value: 49.9 to 52%); format: functional; details: read-out: Survival
PC-12 [5] = experiment: Neuroprotective activity against NaN3-induced cell injury in rat PC12 cells assessed as cell survival rate at 80 uM measured after 24 hrs by CCK-8 assay (reference value: 49.9 to 52%); format: functional; details: read-out: Survival
PC-12 [6] = experiment: Neuroprotective activity against NaN3-induced cell injury in rat PC12 cells assessed as cell survival rate at 100 uM measured after 24 hrs by CCK-8 assay (reference value: 49.9 to 52%); format: functional; details: read-out: Survival
PC-12 [7] = experiment: Neuroprotective activity against NaN3-induced cell injury in rat PC12 cells assessed as cell survival rate at 5 uM measured after 24 hrs by CCK-8 assay (reference value: 50%); format: functional; details: read-out: Survival
PC-12 [8] = experiment: Neuroprotective activity against NaN3-induced cell injury in rat PC12 cells assessed as cell survival rate at 10 uM measured after 24 hrs by CCK-8 assay (reference value: 50%); format: functional; details: read-out: Survival
PC-12 [9] = experiment: Neuroprotective activity in rat PC12 cells assessed as prevention of NaN3-induced apoptosis at 5 to 10 uM measured after 24 hrs by Hoechst staining based assay; format: functional, cell-based; details: dose 5-10 µM
Summary of the method: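 PC12 cells plated at about 1 × 10⁵ per well and cultured overnight. Pretreated 1 h with 5, 10 or 20 μM compound, then NaN₃ for 24 h in glucose-free, serum-free RPMI 1640 after two washes in glucose-free EBSS pH 7.5. Cells fixed 30 min in methanol, stained with Hoechst 33258 for 10 min at 37 °C in the dark, and scored for nuclear morphology by fluorescence microscopy (ex 350/em 461 nm).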

PC-12 [10] = experiment: Neuroprotective activity in rat PC12 cells assessed as reduction in NaN3-induced LDH release at 5 to 10 uM measured by LDH release assay (reference value: 411.84 to 416.67 U/L); format: functional; details: dose 5-10 µM
PC-12 [11] = experiment: Neuroprotective activity in rat PC12 cells assessed as reduction in NaN3-induced MDA release at 5 uM measured (reference value: 253 nmol/mL); format: functional
PC-12 [12] = experiment: Neuroprotective activity in rat PC12 cells assessed as prevention of NaN3-induced decrease in SOD release at 5 to 20 uM measured (reference value: 54 U/mg of protein); format: functional; details: dose 5-20 µM
PC-12 [13] = experiment: Neuroprotective activity against NaN3-induced cell injury in rat PC12 cells assessed as cell survival rate at 20 uM measured after 24 hrs by CCK-8 assay (reference value: 50%); format: functional; details: read-out: Survival
PC-12 [14] = experiment: Neuroprotective activity against NaN3-induced cell injury in rat PC12 cells assessed as cell survival rate at 40 uM measured after 24 hrs by CCK-8 assay (reference value: 50%); format: functional; details: read-out: Survival
[15] = target: T1, Cav1.2 (L-type calcium channel alpha1c/beta2a/alpha2delta1) (Homo sapiens, UniProt P54289+Q08289+Q13936); experiment: Inhibition of human alpha1c/beta2a/alpha2delta1 Cav1.2 expressed in HEK293 cells assessed as time course of inhibition of membrane potential measured after washout with external solution at 10 uM by manual patch clamp technique; format: cell-based
Summary of the method: (§1)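 HEK-293 cells stably expressing hCav1.2 (α1C/β2a/α2δ1), induced with tetracycline 1 μg/mL for 24 h. Perforated whole-cell manual patch clamp (amphotericin B 250 μg/mL in pipette; Cs-methanesulfonate internal, pH 7.2) at 24 °C. Holding potential −90 mV, 1000 ms prepulse inactivating 20% of channels, then a 50 ms step to 0 mV, repeated every 15 s. I_Ca-L followed over time, then washout with external solution. Final ethanol/DMSO ≤1.00%.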

[16] = target: T1, Cav1.2 (L-type calcium channel alpha1c/beta2a/alpha2delta1); experiment: Inhibition of human alpha1c/beta2a/alpha2delta1 Cav1.2 expressed in HEK293 cells assessed as time course of inhibition of membrane potential measured after washout with external solution at 30 uM by manual patch clamp technique; format: cell-based; summary of the method: as §1
[17] = target: T1, Cav1.2 (L-type calcium channel alpha1c/beta2a/alpha2delta1); experiment: Inhibition of human alpha1c/beta2a/alpha2delta1 Cav1.2 expressed in HEK293 cells assessed as time course of inhibition of membrane potential measured after washout with external solution at 100 uM by manual patch clamp technique; format: cell-based; summary of the method: as §1
[18] = target: L-type calcium channel alpha-1c/beta-2/alpha2delta-1 (Homo sapiens, UniProt P54289+Q08289+Q13936); experiment: Inhibition of human alpha1c/beta2a/alpha2delta1 Cav1.2 expressed in HEK293 cells assessed as time course of inhibition of membrane potential measured after washout with external solution by manual patch clamp technique; format: cell-based; summary of the method: as §1
PC-12 [19] = experiment: Neurotrophic activity in rat PC12 cells assessed as cell survival rate at 1 uM measured after 24 hrs by CCK-8 assay (reference value: 50%); details: PC-12, 24 h
PC-12 [20] = experiment: Neuroprotective activity against NaN3-induced cell injury in rat PC-12 cells assessed as cell survival rate at 2 to 8 uM measured after 24 hrs by CCK-8 assay (reference value: 50%); format: functional; details: dose 2-8 µM
PC-12 [21] = experiment: Neuroprotective activity in rat PC12 cells assessed as reduction in NaN3-induced LDH release at 4 uM measured by LDH release assay (reference value: 411.84 to 416.67 U/L); format: functional
Summary of the method: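 PC12 injury model: glucose-free, serum-free RPMI 1640. Pretreatment 4 μM, 1 h before NaN3, then 24 h with NaN3. Cells disrupted by ultrasonication and centrifuged at 10 000 rpm for 10 min at 4 °C. Supernatant LDH measured with a commercial kit, in U/L. n = 3 independent experiments.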

[22] = target: L-type calcium channel alpha-1c/beta-2/alpha2delta-1 (Homo sapiens, UniProt P54289+Q13936+Q08289); experiment: Irreversible inhibition of human alpha1c/beta2a/alpha2delta1 Cav1.2 expressed in HEK293 cells assessed as decrease in membrane potential measured after washout with external solution at 100 uM by manual patch clamp technique; format: cell-based; details: hek293, 100 µM; summary of the method: as §1

T1 sequence (P54289 25-956 limits assumed): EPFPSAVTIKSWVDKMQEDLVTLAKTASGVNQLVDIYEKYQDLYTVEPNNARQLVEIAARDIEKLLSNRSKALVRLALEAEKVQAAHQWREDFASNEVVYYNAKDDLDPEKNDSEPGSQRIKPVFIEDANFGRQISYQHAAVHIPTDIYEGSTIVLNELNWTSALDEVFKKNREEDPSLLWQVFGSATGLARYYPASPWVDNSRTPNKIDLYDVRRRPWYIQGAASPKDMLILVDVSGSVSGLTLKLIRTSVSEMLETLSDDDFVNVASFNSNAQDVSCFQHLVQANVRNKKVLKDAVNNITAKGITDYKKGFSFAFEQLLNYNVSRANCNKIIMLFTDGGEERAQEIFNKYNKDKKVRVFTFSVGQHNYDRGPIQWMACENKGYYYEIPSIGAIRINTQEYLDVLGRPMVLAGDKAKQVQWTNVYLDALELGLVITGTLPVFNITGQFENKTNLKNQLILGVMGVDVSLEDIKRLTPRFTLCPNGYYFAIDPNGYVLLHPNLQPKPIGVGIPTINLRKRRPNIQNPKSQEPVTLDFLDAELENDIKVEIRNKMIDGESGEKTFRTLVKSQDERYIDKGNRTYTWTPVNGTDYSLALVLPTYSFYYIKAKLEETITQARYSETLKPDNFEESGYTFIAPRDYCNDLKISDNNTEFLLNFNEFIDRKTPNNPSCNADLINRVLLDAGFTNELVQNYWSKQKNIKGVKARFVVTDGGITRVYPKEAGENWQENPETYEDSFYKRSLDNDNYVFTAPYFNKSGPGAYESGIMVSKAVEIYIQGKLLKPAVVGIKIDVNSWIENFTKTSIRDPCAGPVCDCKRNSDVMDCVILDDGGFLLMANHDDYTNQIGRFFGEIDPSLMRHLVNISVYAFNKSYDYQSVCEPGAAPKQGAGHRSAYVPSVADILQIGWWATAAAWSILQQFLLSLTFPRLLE
T1 sequence (P54289 957-1103 limits assumed): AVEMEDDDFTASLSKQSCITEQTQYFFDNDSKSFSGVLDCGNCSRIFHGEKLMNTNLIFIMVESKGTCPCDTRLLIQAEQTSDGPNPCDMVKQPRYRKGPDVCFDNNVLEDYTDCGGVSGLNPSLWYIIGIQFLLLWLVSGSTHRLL
T1 sequence (Q08289 whole entry): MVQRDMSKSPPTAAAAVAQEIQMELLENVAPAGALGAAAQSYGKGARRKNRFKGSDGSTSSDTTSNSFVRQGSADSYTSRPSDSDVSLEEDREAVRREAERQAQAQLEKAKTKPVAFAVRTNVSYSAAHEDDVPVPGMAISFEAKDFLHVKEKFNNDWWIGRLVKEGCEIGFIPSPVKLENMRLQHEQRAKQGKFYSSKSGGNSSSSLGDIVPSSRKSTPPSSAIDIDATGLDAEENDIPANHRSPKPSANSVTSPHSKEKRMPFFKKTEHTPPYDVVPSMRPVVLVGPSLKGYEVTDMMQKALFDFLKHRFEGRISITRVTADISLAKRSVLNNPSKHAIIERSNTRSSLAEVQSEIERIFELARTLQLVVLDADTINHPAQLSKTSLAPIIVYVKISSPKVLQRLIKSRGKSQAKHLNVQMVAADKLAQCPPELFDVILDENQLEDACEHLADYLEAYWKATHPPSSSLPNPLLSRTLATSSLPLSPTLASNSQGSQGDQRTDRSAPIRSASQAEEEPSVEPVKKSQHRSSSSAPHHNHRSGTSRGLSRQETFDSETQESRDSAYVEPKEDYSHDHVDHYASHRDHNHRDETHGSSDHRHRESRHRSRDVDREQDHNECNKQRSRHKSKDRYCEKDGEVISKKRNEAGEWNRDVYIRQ
T1 sequence (Q13936 whole entry): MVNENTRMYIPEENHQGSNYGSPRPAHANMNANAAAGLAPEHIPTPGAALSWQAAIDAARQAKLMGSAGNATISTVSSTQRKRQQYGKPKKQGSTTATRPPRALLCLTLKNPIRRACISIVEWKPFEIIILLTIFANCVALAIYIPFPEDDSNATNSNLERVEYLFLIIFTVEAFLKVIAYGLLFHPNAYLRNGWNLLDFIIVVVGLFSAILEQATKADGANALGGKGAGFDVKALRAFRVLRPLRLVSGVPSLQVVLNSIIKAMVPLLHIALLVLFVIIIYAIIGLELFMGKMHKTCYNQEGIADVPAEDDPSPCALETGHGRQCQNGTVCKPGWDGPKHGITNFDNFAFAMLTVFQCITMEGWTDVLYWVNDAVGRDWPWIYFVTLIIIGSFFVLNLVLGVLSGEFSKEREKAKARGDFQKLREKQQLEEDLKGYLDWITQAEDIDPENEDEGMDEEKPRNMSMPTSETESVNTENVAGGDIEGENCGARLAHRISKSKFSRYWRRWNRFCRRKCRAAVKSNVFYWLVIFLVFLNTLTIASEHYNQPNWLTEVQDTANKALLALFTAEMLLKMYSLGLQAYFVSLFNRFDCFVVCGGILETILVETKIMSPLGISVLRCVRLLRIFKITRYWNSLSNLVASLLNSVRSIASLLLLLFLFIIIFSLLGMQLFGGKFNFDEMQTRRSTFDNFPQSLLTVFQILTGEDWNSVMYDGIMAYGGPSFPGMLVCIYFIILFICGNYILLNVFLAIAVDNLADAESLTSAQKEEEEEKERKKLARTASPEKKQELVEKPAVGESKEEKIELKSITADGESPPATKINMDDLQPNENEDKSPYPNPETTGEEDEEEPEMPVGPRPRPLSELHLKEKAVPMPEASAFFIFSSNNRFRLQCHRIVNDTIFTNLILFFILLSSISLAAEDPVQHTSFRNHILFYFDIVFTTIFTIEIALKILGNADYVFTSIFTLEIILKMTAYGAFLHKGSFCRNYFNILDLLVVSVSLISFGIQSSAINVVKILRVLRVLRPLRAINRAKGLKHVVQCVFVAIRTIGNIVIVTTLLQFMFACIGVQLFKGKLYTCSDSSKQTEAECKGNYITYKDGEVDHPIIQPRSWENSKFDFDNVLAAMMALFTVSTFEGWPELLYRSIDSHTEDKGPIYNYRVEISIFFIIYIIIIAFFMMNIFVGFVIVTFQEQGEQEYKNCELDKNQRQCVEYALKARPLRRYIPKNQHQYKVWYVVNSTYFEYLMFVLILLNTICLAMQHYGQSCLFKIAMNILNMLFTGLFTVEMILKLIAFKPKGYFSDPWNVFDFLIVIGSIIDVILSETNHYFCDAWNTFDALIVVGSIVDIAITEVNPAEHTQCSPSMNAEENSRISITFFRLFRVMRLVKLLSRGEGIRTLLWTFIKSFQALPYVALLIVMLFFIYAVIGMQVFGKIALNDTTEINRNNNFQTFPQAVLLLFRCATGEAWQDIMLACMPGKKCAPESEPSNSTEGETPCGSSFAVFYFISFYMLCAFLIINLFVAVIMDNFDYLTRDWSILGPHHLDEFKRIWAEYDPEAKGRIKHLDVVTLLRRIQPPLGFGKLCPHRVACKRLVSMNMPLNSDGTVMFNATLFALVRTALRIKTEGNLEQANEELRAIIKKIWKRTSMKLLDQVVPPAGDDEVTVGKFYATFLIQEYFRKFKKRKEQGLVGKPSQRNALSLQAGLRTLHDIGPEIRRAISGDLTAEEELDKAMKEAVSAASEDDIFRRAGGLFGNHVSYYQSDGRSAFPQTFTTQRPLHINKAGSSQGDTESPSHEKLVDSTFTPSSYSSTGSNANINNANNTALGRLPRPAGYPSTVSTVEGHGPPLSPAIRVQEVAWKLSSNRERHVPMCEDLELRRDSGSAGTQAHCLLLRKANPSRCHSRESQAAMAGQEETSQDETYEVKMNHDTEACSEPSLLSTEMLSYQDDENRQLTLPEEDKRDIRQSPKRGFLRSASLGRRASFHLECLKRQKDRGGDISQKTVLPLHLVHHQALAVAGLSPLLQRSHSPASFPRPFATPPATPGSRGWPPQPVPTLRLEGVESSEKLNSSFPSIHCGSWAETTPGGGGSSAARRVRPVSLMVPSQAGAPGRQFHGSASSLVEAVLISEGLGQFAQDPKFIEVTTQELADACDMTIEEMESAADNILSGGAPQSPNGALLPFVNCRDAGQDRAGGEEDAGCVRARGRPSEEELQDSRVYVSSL
Sequence of L-type calcium channel alpha-1c/beta-2/alpha2delta-1 (Homo sapiens, UniProt P54289+Q08289+Q13936) (P54289 25-956 limits assumed): as the sequence (P54289 25-956 limits assumed) above
Sequence of L-type calcium channel alpha-1c/beta-2/alpha2delta-1 (Homo sapiens, UniProt P54289+Q08289+Q13936) (P54289 957-1103 limits assumed): as the sequence (P54289 957-1103 limits assumed) above
Sequence of L-type calcium channel alpha-1c/beta-2/alpha2delta-1 (Homo sapiens, UniProt P54289+Q08289+Q13936) (Q08289 whole entry): as the sequence (Q08289 whole entry) above
Sequence of L-type calcium channel alpha-1c/beta-2/alpha2delta-1 (Homo sapiens, UniProt P54289+Q08289+Q13936) (Q13936 whole entry): as the sequence (Q13936 whole entry) above

| Structure (SMILES) | viability at 5 µM (PC-12 [1]) [%] | viability at 10 µM (PC-12 [2]) [%] | viability at 20 µM (PC-12 [3]) [%] | viability at 40 µM (PC-12 [4]) [%] | viability at 80 µM (PC-12 [5]) [%] | viability at 100 µM (PC-12 [6]) [%] | Activity (PC-12 [11]) [nmol/mL] | other results |
| --- | --- | --- | --- | --- | --- | --- | --- | --- |
| CCCCCCCCC[C@@H](O)C#CC#C[Si](C(C)C)(C(C)C)C(C)C | 49.4 | 47.8 | 46.2 | 43.5 | 39.5 | 37.6 |  |  |
| CC(C)[Si](C#CC#C[C@H](O)c1cccc(F)c1)(C(C)C)C(C)C |  |  |  |  |  |  | 53 | viability at 5 µM (PC-12 [7]): 83%; viability at 10 µM (PC-12 [8]): 76%; Activity (PC-12 [9]): Active; Activity (PC-12 [10]): 132 U/L; Activity (PC-12 [12]): 124 U/mg |
| CC(C)[Si](C#CC#C[C@@H](O)C1CCCC1)(C(C)C)C(C)C |  |  |  |  |  |  |  | viability at 20 µM (PC-12 [13]): 66%; viability at 40 µM (PC-12 [14]): 65% |
| CC(C)[Si](C#CC#C[C@H](O)c1ccccc1)(C(C)C)C(C)C | 60.1 | 66.6 | 58 | 58.2 | 53 | 51.9 | 47 | viability at 5 µM (PC-12 [7]): 60%; viability at 10 µM (PC-12 [8]): 67%; Activity (PC-12 [10]): 132 U/L; Activity (PC-12 [12]): 124 U/mg; inhibition at 10 µM [15]: 7.7%; inhibition at 30 µM [16]: 38.6%; inhibition at 100 µM [17]: 79.7%; IC50 [18]: 41.3 µM; viability at 1 µM (PC-12 [19]): ≤ 96% |
| CCCCCCCCC[C@H](C#CC#C[Si](C(C)C)(C(C)C)C(C)C)OC(=O)c1ccccc1 | 50.4 | 47.9 | 47.5 | 46.4 | 46.4 | 43.9 |  |  |
| CCCCCCCCC[C@H](C#CC#C[C@H](O)c1ccccc1)OC(=O)c1ccccc1 | 65.6 | 63.7 | 61.3 | 51.7 | 36.2 | 31.3 |  |  |
| C#CC#C[C@H](O)c1ccccc1 | 47.8 | 52.4 | 55 | 49.9 | 47.5 | 43.5 |  |  |
| COc1cccc([C@@H](O)C#CC#C[Si](C(C)C)(C(C)C)C(C)C)c1 |  |  |  |  |  |  |  | viability at 20 µM (PC-12 [13]): 61%; viability at 40 µM (PC-12 [14]): 65% |
| C=C[C@@H](O)C#CC#CC/C=C\CCCCCCC |  |  |  |  |  |  | 68 | Survival (PC-12 [20]): 59%; Activity (PC-12 [21]): 211 U/L; Activity [22]: Active; inhibition at 10 µM [15]: 7.9%; inhibition at 30 µM [16]: 28.1%; inhibition at 100 µM [17]: 61.6%; IC50 [18]: 41.3 µM |

— ChEMBL document CHEMBL4828723, “Synthesis and Biological Evaluation of Falcarinol-Type Analogues as Potential Calcium Channel Blockers” (J Nat Prod, 2021)
